One block for each compound: values may come before it. Calls of active or inactive are those of the source. No cut-off for these calls is given here.
Experiments:
[1] = biological target: T1, Protein-serine O-palmitoleoyltransferase porcupine (Homo sapiens) (UniProt Q9H237); experiment: Inhibition of porcn-mediated Shh palmitoylation in human DLD1 lysate by detergent solubility fractionation assessed as [3H]palmitate incorporation at 2.5 uM by autoradiography method
T1 sequence (whole entry): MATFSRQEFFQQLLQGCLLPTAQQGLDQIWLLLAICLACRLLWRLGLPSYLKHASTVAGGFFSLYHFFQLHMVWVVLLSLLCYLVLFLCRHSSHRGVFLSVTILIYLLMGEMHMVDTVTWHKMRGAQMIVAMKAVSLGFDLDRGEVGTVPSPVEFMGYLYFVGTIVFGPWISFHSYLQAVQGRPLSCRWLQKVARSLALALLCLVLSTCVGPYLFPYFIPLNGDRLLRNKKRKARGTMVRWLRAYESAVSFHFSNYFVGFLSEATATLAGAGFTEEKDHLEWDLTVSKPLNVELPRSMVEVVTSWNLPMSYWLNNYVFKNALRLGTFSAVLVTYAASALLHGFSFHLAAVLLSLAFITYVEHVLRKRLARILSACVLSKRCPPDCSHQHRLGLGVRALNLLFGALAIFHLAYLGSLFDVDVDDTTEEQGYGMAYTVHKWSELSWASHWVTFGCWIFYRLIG

[2] = biological target: T1, Protein-serine O-palmitoleoyltransferase porcupine (Homo sapiens); experiment: Displacement of IWP-PB from porcn in HEK293 lysate by Western blot analysis
Danio rerio = species: Danio rerio; experiment: Inhibition of caudal fin regeneration after mechanical resection in zebrafish at 10 uM after 7 days; type: functional, organism-based
Procedure, shortened: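 Zebrafish 3-6 months old anaesthetized in 0.02% Tricaine; half of caudal fin resected with razor blade; kept at 28°C in tank water with 10μM compound or DMSO; water and compound replenished daily over assay period.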

[3] = Inhibition of Wnt3A/[…] pathway activity in mouse L cell expressing Wnt3a assessed as inhibition of […] accumulation at 5 uM after 24 hrs by Western blot analysis; type: cell-based
[4] = biological target: T1, Protein-serine O-palmitoleoyltransferase porcupine (Homo sapiens); experiment: Inhibition of porcn-mediated Lrp6 maturation in human DLD1 lysate by detergent solubility fractionation assessed as [3H]palmitate incorporation at 2.5 uM by autoradiography method
[5] = Inhibition of Notch pathway in mouse L cells at 2.5 uM
[6] = Inhibition of Wnt3A/[…] pathway activity in mouse L cell expressing Wnt3a assessed as decrease in phosphorylated Lrp6 level at 5 uM after 24 hrs by Western blot analysis; type: cell-based
[7] = Inhibition of Wnt3A/[…] pathway activity in mouse L cell expressing Wnt3a assessed as decrease in phosphorylated Dvl2 level at 5 uM after 24 hrs by Western blot analysis; type: cell-based
Axin-2 (Homo sapiens) [8] = biological target: Axin-2 (Homo sapiens) (UniProt Q9Y2T1); experiment: Induction of Axin2 stabilization in human DLD1 cells assessed as inhibition of Wnt/beta-[…] pathway; type: cell-based; conditions: DLD-1
[9] = Inhibition of Wnt3A/[…] pathway activity in mouse L cell expressing Wnt3a assessed as inhibition of […] accumulation at 10 uM after 24 hrs by Western blot analysis; type: cell-based
[10] = Inhibition of Wnt3A/[…] pathway activity in mouse L cell expressing Wnt3a assessed as decrease in phosphorylated Dvl2 level at 10 uM after 24 hrs by Western blot analysis; type: cell-based
NCI-H460 = experiment: Antiproliferative activity against human H460 cells assessed as cellular ATP levels after 6 days by Cell-Titer Glow assay; type: functional, cell-based
Procedure, shortened: (§1)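 Cancer cells seeded at 2.5K cells/well with carrier or compound, 0.5% DMSO final; medium with compound changed every 24 hrs for 5 days; on day 6 cellular ATP quantified by CellTiter-Glo luminescence.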

[11] = Inhibition of Wnt3A/[…] pathway activity in mouse L cell expressing Wnt3a assessed as decrease in phosphorylated Lrp6 level at 10 uM after 24 hrs by Western blot analysis; type: cell-based
[12] = Inhibition of Wnt1/beta-[…] pathway activity in mouse L cell expressing Wnt1 and STF assessed as decreased firefly luciferase reporter expression; type: cell-based
DLD-1 [13] = experiment: Antiproliferative activity against human DLD1 cells assessed as cellular ATP levels after 6 days by Cell-Titer Glow assay; type: functional, cell-based; procedure, shortened: as §1
[14] = Inhibition of Wnt3A/[…] pathway activity in mouse L cell expressing Wnt3A and STF assessed as decreased firefly luciferase reporter expression; type: cell-based
Procedure, shortened: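 L-Wnt-STF cells (mouse L-cells stably carrying SuperTopFlash firefly luciferase reporter, control reporter and Wnt3A expression construct), ~5K per well; compounds added 24 hrs after seeding; luciferase activities read 24 hrs later; IC50s calculated from these dose-dependent assays.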

DLD-1 [15] = experiment: Antiproliferative activity against human DLD1 cells overexpressing beta-[…] assessed as renilla luciferase activity after 6 days; type: functional, cell-based
DLD-1 [16] = experiment: Decrease in beta-[…] accumulation in human DLD1 cells expressing in APC mutant; type: functional, cell-based
Axin-2 (Homo sapiens) [17] = biological target: Axin-2 (Homo sapiens) (UniProt Q9Y2T1); experiment: Induction of Axin2 accumulation in human DLD1 cells by Western blot analysis; type: cell-based; conditions: DLD-1
Procedure, shortened: (§2)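 DLD-1 cells exposed to IWR compound at 10μM for a 48 hr assay period; protein levels assessed by Western blot of cell lysates.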

Axin-1 (Homo sapiens) [18] = biological target: Axin-1 (Homo sapiens) (UniProt O15169); experiment: Induction of Axin1 protein stabilization in human H460 cells by Western blot analysis; type: cell-based
Axin-1 (Homo sapiens) [19] = biological target: Axin-1 (Homo sapiens) (UniProt O15169); experiment: Induction of Axin1 protein stabilization in human DLD1 cells by Western blot analysis; type: cell-based; conditions: DLD-1; procedure, shortened: as §2
DU-145 = experiment: Antiproliferative activity against human DU145 cells assessed as cellular ATP levels after 6 days by Cell-Titer Glow assay; type: functional, cell-based; procedure, shortened: as §1
[20] = Inhibition of Wnt2/beta-[…] pathway activity in mouse L cell expressing Wnt2 and STF assessed as decreased firefly luciferase reporter expression; type: cell-based
[21] = biological target: T1, Protein-serine O-palmitoleoyltransferase porcupine (Homo sapiens); experiment: Inhibition of porcn in HEK293 cell lysate by Western blot analysis; type: cell-free
Procedure, shortened: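 Lysate (10mM Na2HPO4 pH7.4, […], 1% NP-40) of HEK293 cells transfected with Porcn-myc preincubated 1 hr at 4°C with DMSO, linker or competitor, then NeutrAvidin resin plus biotinylated probe (0.17 mM); rotated overnight at 4°C, washed, eluate analysed by Western blot.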

Axin-2 (Homo sapiens) [22] = biological target: Axin-2 (Homo sapiens) (UniProt Q9Y2T1); experiment: Binding affinity at Axin2 in HEK293 cells by Western blot method; type: cell-based
Axin-2 (Homo sapiens) [23] = biological target: Axin-2 (Homo sapiens) (UniProt Q9Y2T1); experiment: Binding affinity to Axin2 IWR-IS in HEK293 cells; type: cell-based

Axin-2 (Homo sapiens), sequence (Q9Y2T1 whole entry): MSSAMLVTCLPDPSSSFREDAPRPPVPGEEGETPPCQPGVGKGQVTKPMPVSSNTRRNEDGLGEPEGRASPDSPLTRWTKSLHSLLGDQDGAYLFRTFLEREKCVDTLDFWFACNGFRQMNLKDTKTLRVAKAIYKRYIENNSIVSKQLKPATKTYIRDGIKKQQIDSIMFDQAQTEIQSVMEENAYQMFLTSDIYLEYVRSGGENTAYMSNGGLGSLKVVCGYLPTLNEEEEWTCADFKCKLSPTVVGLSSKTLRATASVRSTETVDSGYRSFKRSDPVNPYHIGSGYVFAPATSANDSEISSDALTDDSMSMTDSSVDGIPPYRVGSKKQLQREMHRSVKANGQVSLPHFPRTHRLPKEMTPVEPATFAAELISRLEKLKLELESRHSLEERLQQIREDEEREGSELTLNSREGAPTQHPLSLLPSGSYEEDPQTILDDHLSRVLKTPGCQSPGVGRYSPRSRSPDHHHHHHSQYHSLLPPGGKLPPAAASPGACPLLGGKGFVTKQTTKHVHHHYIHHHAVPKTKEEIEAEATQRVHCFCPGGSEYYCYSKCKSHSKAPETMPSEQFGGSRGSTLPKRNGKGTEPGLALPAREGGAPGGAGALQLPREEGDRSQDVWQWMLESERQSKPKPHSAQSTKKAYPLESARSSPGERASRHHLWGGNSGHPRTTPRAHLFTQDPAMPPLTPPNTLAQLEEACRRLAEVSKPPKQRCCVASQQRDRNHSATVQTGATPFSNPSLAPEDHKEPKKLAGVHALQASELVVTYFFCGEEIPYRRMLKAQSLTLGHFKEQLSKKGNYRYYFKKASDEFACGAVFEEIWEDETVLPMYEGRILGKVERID
Axin-1 (Homo sapiens), sequence (O15169 whole entry): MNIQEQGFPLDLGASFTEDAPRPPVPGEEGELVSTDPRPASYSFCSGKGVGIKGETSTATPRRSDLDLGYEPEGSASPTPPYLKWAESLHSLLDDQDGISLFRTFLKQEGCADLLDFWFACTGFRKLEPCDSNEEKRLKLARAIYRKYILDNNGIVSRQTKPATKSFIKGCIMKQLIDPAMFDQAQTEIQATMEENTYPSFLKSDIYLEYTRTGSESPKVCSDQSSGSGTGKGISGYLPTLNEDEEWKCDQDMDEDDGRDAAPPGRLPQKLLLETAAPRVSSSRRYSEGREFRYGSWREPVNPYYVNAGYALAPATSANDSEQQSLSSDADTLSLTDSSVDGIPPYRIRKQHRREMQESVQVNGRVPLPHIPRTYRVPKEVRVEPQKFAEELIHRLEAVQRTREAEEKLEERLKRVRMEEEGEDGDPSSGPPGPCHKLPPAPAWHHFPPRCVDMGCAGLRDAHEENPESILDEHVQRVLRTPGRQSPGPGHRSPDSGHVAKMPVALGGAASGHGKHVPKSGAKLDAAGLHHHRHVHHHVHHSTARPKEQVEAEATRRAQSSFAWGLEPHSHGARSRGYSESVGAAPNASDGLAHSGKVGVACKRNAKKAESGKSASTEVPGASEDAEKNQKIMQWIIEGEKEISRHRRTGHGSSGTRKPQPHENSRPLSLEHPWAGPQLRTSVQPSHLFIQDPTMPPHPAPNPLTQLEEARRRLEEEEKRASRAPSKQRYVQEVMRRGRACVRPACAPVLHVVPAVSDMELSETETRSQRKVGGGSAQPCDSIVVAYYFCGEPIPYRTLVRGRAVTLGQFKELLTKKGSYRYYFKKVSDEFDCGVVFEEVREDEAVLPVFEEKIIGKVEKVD

Compound: COc1ccc(-n2nc(C(=O)NCC(=O)Nc3nc4ccc(OC)cc4s3)c3ccccc3c2=O)cc1
inhibition [1]: inactive
inhibition [2]: Active
inhibition (Danio rerio): inactive
inhibition [3]: Active
inhibition [4]: inactive
inhibition [5]: inactive
inhibition [6]: Active
inhibition [7]: Active

Compound: O=C(Nc1cccc2cccnc12)c1ccc(N2C(=O)[C@@H]3[C@H](C2=O)[C@H]2C=C[C@@H]3C2)cc1
inhibition (Danio rerio): inactive
Activity (Axin-2 (Homo sapiens) [8]): inactive

Compound: O=C(NC1CCCC1)c1ccc(Cn2c(=O)c3ccccc3n(Cc3cc(=O)n4ccccc4n3)c2=O)cc1
inhibition [9]: Active
inhibition [10]: inactive
inhibition [11]: inactive
inhibition [12]: Active
inhibition [14]: Active
inhibition (DLD-1 [16]): Active
Activity (Axin-2 (Homo sapiens) [17]): Active
inhibition [20]: Active

Compound: N#Cc1ccccc1Cn1c(=O)n(CC2CCC(C(=O)NCc3ccccc3)CC2)c(=O)c2ccccc21 (stereo unspecified)
inhibition [9]: Active
inhibition [10]: inactive
inhibition [11]: inactive
inhibition [12]: Active
inhibition [14]: Active
inhibition (DLD-1 [16]): Active
Activity (Axin-2 (Homo sapiens) [17]): Active
inhibition [20]: Active

Compound: O=C(CSc1nc2c(c(=O)n1-c1ccccc1)SCC2)Nc1nccs1
Inhibition (active/inactive) [21]: Active

Compound: Cc1ccc2nc(NC(=O)CSc3nc4c(c(=O)n3-c3ccc(CNC(=O)CCOCCOCCOCCNC(=O)CCCC[C@@H]5SC[C@@H]6NC(=O)N[C@@H]65)cc3)SCC4)sc2c1
Inhibition (active/inactive) [21]: Active
Activity (Axin-2 (Homo sapiens) [22]): Active
Activity (Axin-2 (Homo sapiens) [23]): Active

Compound: COc1ccccc1-n1c(SCC(=O)Nc2nc3ccc(C)cc3s2)nc2c(c1=O)SCC2
inhibition [1]: inactive
inhibition (Danio rerio): inactive
inhibition [3]: Active
inhibition [5]: inactive
inhibition [6]: Active
inhibition [7]: Active

More lines, main results first:

Activity (Axin-2 (Homo sapiens) [8]): inactive
Compound: O=C(O)c1ccc(N2C(=O)[C@@H]3[C@H](C2=O)[C@@H]2C=C[C@H]3C2)cc1
inhibition (Danio rerio): inactive

Activity (Axin-2 (Homo sapiens) [17]): Active
Activity (Axin-1 (Homo sapiens) [18]): Active
Activity (Axin-1 (Homo sapiens) [19]): Active
Compound: Cc1cccc2nc(Cn3c(=O)n(CC4CCC(C(=O)NCc5ccccc5)CC4)c(=O)c4ccccc43)cc(=O)n12 (stereo unspecified)
inhibition [9]: Active
inhibition [10]: inactive
Activity (NCI-H460): inactive
inhibition [11]: inactive
inhibition (Danio rerio): Active
inhibition [12]: Active
Activity (DLD-1 [13]): Active
inhibition [14]: Active
Activity (DLD-1 [15]): inactive
inhibition (DLD-1 [16]): Active
Activity (DU-145): Active
inhibition [20]: Active

Inhibition (active/inactive) [21]: Active
Compound: CC1Cc2nc(SCC(=O)Nc3nc4ccccc4s3)n(Cc3ccccc3)c(=O)c2S1 (stereo unspecified)

inhibition [1]: inactive
Compound: Cc1ccc2nc(NC(=O)CSc3nc4c(c(=O)n3-c3ccc(F)cc3)SCC4)sc2c1
inhibition (Danio rerio): inactive
inhibition [3]: Active
inhibition [5]: inactive
inhibition [6]: Active
inhibition [7]: Active

Inhibition (active/inactive) [21]: Active
Compound: Cc1ccc2nc(NC(=O)CSc3nc4c(c(=O)n3Cc3ccccc3)SCC4)sc2c1

Reference: ChEMBL document CHEMBL1255380, “Small molecule-mediated disruption of Wnt-dependent signaling in tissue regeneration and cancer” (Nat Chem Biol, 2009)
